Results of several laboratories.
Lines come from different studies, so protocols differ.

| SMILES | target or system | test | test system | setting | endpoint | result |
| --- | --- | --- | --- | --- | --- | --- |
| CO[C@H]1/C=C/O[C@@]2(C)Oc3c(C)c(O)c4c(O)c(c(/C=N/N5CCN(C)CC5)c(O)c4c3C2=O)NC(=O)/C(C)=C\C=C\[C@H](C)[C@H](O)[C@@H](C)[C@@H](O)[C@@H](C)[C@H](OC(C)=O)[C@@H]1C | Mycobacterium avium | microbial growth |  | 6 days | MIC | < 0.78 µM |
| Cc1cccc2c(CNCC3(N4CCCC4)COC3)c[nH]c12 | GBM6 | cell growth or viability |  | 30 µM, 48 h | viability | 60.4% |
| N.N.[Cl][Pt][Cl] | SK-MEL-28 | cell growth or viability, resazurin |  | dark | EC50 | 2.8 µM |
| CNCCN(C)C(=O)Oc1c(Br)c(C)nc(C)c1-c1ccc(Oc2ccc(OC(F)(F)F)cc2)cc1 | HEK293 | cell growth or viability |  |  | IC50 | > 10 µM |
| CO[C@H]1/C=C/O[C@@]2(C)Oc3c(C)c(O)c4c(O)c(c(/C=N/N5CCN(C)CC5)c(O)c4c3C2=O)NC(=O)/C(C)=C\C=C\[C@H](C)[C@H](O)[C@@H](C)[C@@H](O)[C@@H](C)[C@H](OC(C)=O)[C@@H]1C | Mycolicibacterium phlei | microbial growth |  |  | MIC | 0.03 µg/mL |
| O=C(NC1CCC(CN2CCC(c3c[nH]c4ccccc34)CC2)CC1)c1cn(Cc2ccccc2)c2ccccc12 (stereo not shown) | HEK293 | cell growth or viability |  |  | IC50 | > 10 µM |
| c1ccc(-c2ccc(C(c3ccccc3)n3ccnc3)cc2)cc1 (stereo not shown) | Vesicular stomatitis virus | viral entry, inhibitor | Vero C1008 | pseudovirus | IC50 | 30 to 40 µM |
| O=c1c2ccccc2[se]n1-c1ccccc1 | HEK293 | cell growth or viability, MTT |  | 125 µM, 72 h | inhibition | 43% |
| CNCCCN(C)C(=O)Oc1c(Br)c(C)nc(C)c1-c1ccc(Oc2ccc(OC(F)(F)F)cc2)cc1 | HEK293 | cell growth or viability |  |  | IC50 | > 10 µM |
| CO[C@H]1/C=C/O[C@@]2(C)Oc3c(C)c(O)c4c(O)c(c(/C=N/N5CCN(C)CC5)c(O)c4c3C2=O)NC(=O)/C(C)=C\C=C\[C@H](C)[C@H](O)[C@@H](C)[C@@H](O)[C@@H](C)[C@H](OC(C)=O)[C@@H]1C | Mycobacterium avium | microbial growth | ATCC25291 |  | MIC | 3.1 µg/mL |
| Oc1cccc(C2CCCN(CCc3c[nH]c4ccccc34)C2)c1 (stereo not shown) | HEK293 | cell growth or viability |  |  | IC50 | > 10 µM |
| Cc1cccc2[nH]cc(CNCC3(N4CCCC4)COC3)c12 | GBM6 | cell growth or viability |  | 30 µM, 48 h | viability | 77.5% |
| NNC(=O)c1ccncc1 | Mycolicibacterium phlei | microbial growth |  |  | MIC | > 8 µg/mL |
